Reference: ChEMBL document CHEMBL1135354, “Synthesis and activity of a novel class of tribasic macrocyclic antibiotics: the triamilides” (2002)
In brackets after ≈: the same amount, converted by molar mass.

What was measured:
Assay type in all cases: functional
[1] = tested on: Escherichia coli; test: In vitro minimum inhibitory concentration required to inhibit growth of Escherichia coli.; settings: Escherichia coli
Procedure, shortened: (§1)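 Broth microdilution per NCCLS; E. coli 51A0150 (poultry lung) and P. multocida 59A0067 (turkey). Overnight BHI plate colonies suspended in saline to OD625 0.09 (0.5 McFarland), diluted 1:100 in BHI broth; final ~5×10^5 cfu/mL against 2-fold serial dilutions in BHI broth.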

[2] = tested on: Pasteurella multocida; test: Effective dose required to inhibit Pasteurella multocida infection model in mouse by subcutaneous administration; settings: Pasteurella multocida, sc; read-out: ED50
Procedure, shortened: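 Mice infected intranasally with P. multocida (respiratory disease model); drug given subcutaneously 0.5 h post-infection at 5–80 mg/kg. ED50 derived from number of surviving mice 4 days after infection.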

[3] = tested on: Pasteurella multocida; test: Minimum inhibitory concentration required to inhibit growth of Pasteurella multocida in vitro by microdilution method.; settings: Pasteurella multocida; read-out: MIC; procedure, shortened: as §1

Row | Compound | MIC [1] | MIC [3] | ED50 [2]
1 | CC[C@H]1OC(=O)[C@H](C)[C@@H](O[C@H]2C[C@@](C)(OC)[C@](O)(CN3CCCC3)[C@H](C)O2)[C@H](C)[C@@H](O[C@@H]2O[C@H](C)C[C@H](N(C)C)[C@H]2O)[C@](C)(O)C[C@@H](C)CN[C@H](C)[C@@H](O)[C@]1(C)O | 0.2 µg/mL (≈ 0.244 µM) | 0.05 µg/mL (≈ 0.0611 µM) | < 10 mg/kg
2 | CCCCNC[C@]1(O)[C@H](C)O[C@@H](O[C@H]2[C@H](C)[C@@H](O[C@@H]3O[C@H](C)C[C@H](N(C)C)[C@H]3O)[C@](C)(O)C[C@@H](C)CN[C@H](C)[C@@H](O)[C@](C)(O)[C@@H](CC)OC(=O)[C@@H]2C)C[C@@]1(C)OC | 0.78 µg/mL (≈ 0.951 µM) | 0.1 µg/mL (≈ 0.122 µM) | 17 mg/kg
3 | CC[C@H]1OC(=O)[C@H](C)[C@@H](O[C@H]2C[C@@](C)(OC)[C@@](O)(Cn3ccnc3)[C@H](C)O2)[C@H](C)[C@@H](O[C@@H]2O[C@H](C)C[C@H](N(C)C)[C@H]2O)[C@](C)(O)C[C@@H](C)CN[C@H](C)[C@@H](O)[C@]1(C)O | 3.13 µg/mL (≈ 3.84 µM) | 0.2 µg/mL (≈ 0.245 µM) | 20 mg/kg
4 | CC[C@H]1OC(=O)[C@H](C)[C@@H](O[C@H]2C[C@@](C)(OC)[C@@](O)(CNCC(F)(F)F)[C@H](C)O2)[C@H](C)[C@@H](O[C@@H]2O[C@H](C)C[C@H](N(C)C)[C@H]2O)[C@](C)(O)C[C@@H](C)CN[C@H](C)[C@@H](O)[C@]1(C)O | 1.56 µg/mL (≈ 1.84 µM) | < 0.1 µg/mL | 46 mg/kg
5 | CC[C@H]1OC(=O)[C@H](C)[C@@H](O[C@H]2C[C@@](C)(OC)[C@@](O)(CN(CCO)CCO)[C@H](C)O2)[C@H](C)[C@@H](O[C@@H]2O[C@H](C)C[C@H](N(C)C)[C@H]2O)[C@](C)(O)C[C@@H](C)CN[C@H](C)[C@@H](O)[C@]1(C)O | > 50 µg/mL | 3.13 µg/mL (≈ 3.67 µM) | –
6 | CC[C@H]1OC(=O)[C@H](C)[C@@H](O[C@H]2C[C@@](C)(OC)[C@](O)(CN3CCCCC3)[C@H](C)O2)[C@H](C)[C@@H](O[C@@H]2O[C@H](C)C[C@H](N(C)C)[C@H]2O)[C@](C)(O)C[C@@H](C)CN[C@H](C)[C@@H](O)[C@]1(C)O | 0.39 µg/mL (≈ 0.469 µM) | 0.05 µg/mL (≈ 0.0601 µM) | –
7 | CC[C@H]1OC(=O)[C@H](C)[C@@H](O[C@H]2C[C@@](C)(OC)[C@@](O)(CN3CCCC3)[C@H](C)O2)[C@H](C)[C@@H](O[C@@H]2O[C@H](C)C[C@H](N(C)C)[C@H]2O)[C@](C)(O)C[C@@H](C)CN[C@H](C)[C@@H](O)[C@]1(C)O | 0.2 µg/mL (≈ 0.244 µM) | 50 µg/mL (≈ 61.1 µM) | 7.3 mg/kg

More lines, main results first:

Row | MIC [1] | MIC [3] | Compound | ED50 [2]
8 | 1.56 µg/mL (≈ 1.9 µM) | 0.1 µg/mL (≈ 0.122 µM) | CC[C@H]1OC(=O)[C@H](C)[C@@H](O[C@H]2C[C@@](C)(OC)[C@@](O)(CN(C)CCO)[C@H](C)O2)[C@H](C)[C@@H](O[C@@H]2O[C@H](C)C[C@H](N(C)C)[C@H]2O)[C@](C)(O)C[C@@H](C)CN[C@H](C)[C@@H](O)[C@]1(C)O | 12 mg/kg
9 | 0.39 µg/mL (≈ 0.476 µM) | 0.05 µg/mL (≈ 0.061 µM) | CC[C@H]1OC(=O)[C@H](C)[C@@H](O[C@H]2C[C@@](C)(OC)[C@](O)(CNC(C)(C)C)[C@H](C)O2)[C@H](C)[C@@H](O[C@@H]2O[C@H](C)C[C@H](N(C)C)[C@H]2O)[C@](C)(O)C[C@@H](C)CN[C@H](C)[C@@H](O)[C@]1(C)O | 9.6 mg/kg
10 | 0.78 µg/mL (≈ 0.953 µM) | 0.1 µg/mL (≈ 0.122 µM) | CC[C@H]1OC(=O)[C@H](C)[C@@H](O[C@H]2C[C@@](C)(OC)[C@@](O)(CN(C)C3CC3)[C@H](C)O2)[C@H](C)[C@@H](O[C@@H]2O[C@H](C)C[C@H](N(C)C)[C@H]2O)[C@](C)(O)C[C@@H](C)CN[C@H](C)[C@@H](O)[C@]1(C)O | 17 mg/kg
11 | 0.39 µg/mL (≈ 0.492 µM) | 0.05 µg/mL (≈ 0.0631 µM) | CC[C@H]1OC(=O)[C@H](C)[C@@H](O[C@H]2C[C@@](C)(OC)[C@](O)(CN(C)C)[C@H](C)O2)[C@H](C)[C@@H](O[C@@H]2O[C@H](C)C[C@H](N(C)C)[C@H]2O)[C@](C)(O)C[C@@H](C)CN[C@H](C)[C@@H](O)[C@]1(C)O | 5.9 mg/kg
12 | 0.39 µg/mL (≈ 0.477 µM) | 0.1 µg/mL (≈ 0.122 µM) | CC[C@H]1OC(=O)[C@H](C)[C@@H](O[C@H]2C[C@@](C)(OC)[C@@](O)(CNCC3CC3)[C@H](C)O2)[C@H](C)[C@@H](O[C@@H]2O[C@H](C)C[C@H](N(C)C)[C@H]2O)[C@](C)(O)C[C@@H](C)CN[C@H](C)[C@@H](O)[C@]1(C)O | 5.7 mg/kg
13 | 0.39 µg/mL (≈ 0.492 µM) | < 0.1 µg/mL | CC[C@H]1OC(=O)[C@H](C)[C@@H](O[C@H]2C[C@@](C)(OC)[C@@](O)(CN(C)C)[C@H](C)O2)[C@H](C)[C@@H](O[C@@H]2O[C@H](C)C[C@H](N(C)C)[C@H]2O)[C@](C)(O)C[C@@H](C)CN[C@H](C)[C@@H](O)[C@]1(C)O | 9.9 mg/kg
14 | 6.25 µg/mL (≈ 8.18 µM) | 0.39 µg/mL (≈ 0.51 µM) | CC[C@H]1OC(=O)[C@H](C)[C@@H](O[C@H]2C[C@@](C)(OC)[C@@](O)(CN)[C@H](C)O2)[C@H](C)[C@@H](O[C@@H]2O[C@H](C)C[C@H](N(C)C)[C@H]2O)[C@](C)(O)C[C@@H](C)CN[C@H](C)[C@@H](O)[C@]1(C)O | 30 mg/kg
